Measurements: ChEMBL document CHEMBL3286357, “Design, synthesis and pharmacological evaluation of novel substituted quinoline-2-carboxamide derivatives as human dihydroorotate dehydrogenase (hDHODH) inhibitors and anticancer agents” (Eur J Med Chem, 2014)

Columns and labels:
[1] = Antiproliferative activity against human Hep3B cells at 0.14 ug/ml for 24 hrs by MTT assay; type: functional, Hep 3B2
In short: (§1)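 HEP-3B or A-375 cells were grown in DMEM with 10% FBS, 5% HBSS, penicillin, streptomycin and amphotericin B at 37 C and 5% CO2. Cells were seeded at 2 × 10^4 per well and preincubated for 24 h. They were then exposed to ten 1:3 serial dilutions from a top concentration of 100, made from 2% DMSO stocks. MTT was added for 3 h, formazan was dissolved in DMSO, and A550 was read. Wells were run in triplicate across three independent experiments. IC50 came from dose-response curves.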

[2] = Antiproliferative activity against human Hep3B cells at 33.33 ug/ml for 24 hrs by MTT assay; type: functional, Hep 3B2; in short: as §1
A-375 [3] = test: Antiproliferative activity against human A375 cells at 0.02 ug/ml for 24 hrs by MTT assay; type: functional; settings: A-375, 24 h; in short: as §1
[4] = Antiproliferative activity against human Hep3B cells at 100 ug/ml for 24 hrs by MTT assay; type: functional, Hep 3B2; in short: as §1
[5] = Antiproliferative activity against human Hep3B cells at 0.02 ug/ml for 24 hrs by MTT assay; type: functional, Hep 3B2; in short: as §1
[6] = Retention time of compound by HPLC analysis; type: physicochemical
A-375 [7] = test: Antiproliferative activity against human A375 cells at 0.41 ug/ml for 24 hrs by MTT assay; type: functional; settings: A-375, 24 h; in short: as §1
[8] = Antiproliferative activity against human Hep3B cells at 11.11 ug/ml for 24 hrs by MTT assay; type: functional, Hep 3B2; in short: as §1
A-375 [9] = test: Antiproliferative activity against human A375 cells at 11.11 ug/ml for 24 hrs by MTT assay; type: functional; settings: A-375, 24 h; in short: as §1
[10] = Antiproliferative activity against human Hep3B cells at 0.41 ug/ml for 24 hrs by MTT assay; type: functional, Hep 3B2; in short: as §1
HEP-3B (human hepatoma) = test: Antiproliferative activity against human Hep3B cells for 24 hrs by MTT assay
[11] = Antiproliferative activity against human Hep3B cells at 0.05 ug/ml for 24 hrs by MTT assay; type: functional, Hep 3B2; in short: as §1
[12] = Antiproliferative activity against human Hep3B cells at 3.7 ug/ml for 24 hrs by MTT assay; type: functional, Hep 3B2; in short: as §1
A-375 (human melanoma) = test: Antiproliferative activity against human A375 cells for 24 hrs by MTT assay; settings: A-375, 24 h
A-375 [13] = test: Antiproliferative activity against human A375 cells at 100 ug/ml for 24 hrs by MTT assay; type: functional; settings: A-375, 24 h; in short: as §1
A-375 [14] = test: Antiproliferative activity against human A375 cells at 33.33 ug/ml for 24 hrs by MTT assay; type: functional; settings: A-375, 24 h; in short: as §1
A-375 [15] = test: Antiproliferative activity against human A375 cells at 1.23 ug/ml for 24 hrs by MTT assay; type: functional; settings: A-375, 24 h; in short: as §1
[16] = Antiproliferative activity against human Hep3B cells at 1.23 ug/ml for 24 hrs by MTT assay; type: functional, Hep 3B2; in short: as §1
A-375 [17] = test: Antiproliferative activity against human A375 cells at 0.14 ug/ml for 24 hrs by MTT assay; type: functional; settings: A-375, 24 h; in short: as §1
A-375 [18] = test: Antiproliferative activity against human A375 cells at 0.01 ug/ml for 24 hrs by MTT assay; type: functional; settings: A-375, 24 h; in short: as §1
A-375 [19] = test: Antiproliferative activity against human A375 cells at 0.05 ug/ml for 24 hrs by MTT assay; type: functional; settings: A-375, 24 h; in short: as §1
A-375 [20] = test: Antiproliferative activity against human A375 cells at 3.7 ug/ml for 24 hrs by MTT assay; type: functional; settings: A-375, 24 h; in short: as §1
[21] = Antiproliferative activity against human Hep3B cells at 0.01 ug/ml for 24 hrs by MTT assay; type: functional, Hep 3B2; in short: as §1

| SMILES | IC50 (HEP-3B (human hepatoma)) | IC50 (A-375 (human melanoma)) | inhibition at 0.14 µg/mL [1] | inhibition at 33.33 µg/mL [2] | inhibition at 0.02 µg/mL (A-375 [3]) | inhibition at 100 µg/mL [4] | inhibition at 0.02 µg/mL [5] | inhibition at 0.41 µg/mL (A-375 [7]) | inhibition at 11.11 µg/mL [8] | inhibition at 11.11 µg/mL (A-375 [9]) | inhibition at 0.41 µg/mL [10] | inhibition at 0.05 µg/mL [11] | inhibition at 3.7 µg/mL [12] | inhibition at 100 µg/mL (A-375 [13]) | inhibition at 33.33 µg/mL (A-375 [14]) | inhibition at 1.23 µg/mL (A-375 [15]) | inhibition at 1.23 µg/mL [16] | inhibition at 0.14 µg/mL (A-375 [17]) | inhibition at 0.01 µg/mL (A-375 [18]) | inhibition at 0.05 µg/mL (A-375 [19]) | other results |
| --- | --- | --- | --- | --- | --- | --- | --- | --- | --- | --- | --- | --- | --- | --- | --- | --- | --- | --- | --- | --- | --- |
| Cc1c(C(=O)Nc2ccc(-c3ccccc3)cc2)nc2ccccc2c1C(=O)O | > 100 µM | 83.5 µM | 0.03% | 11.2% | 0.12% | 44.4% | -0.35% | 2.38% | 3.25% | 20.3% | 0.98% | -0.12% | 2.31% | 50.3% | 25.6% | 7.65% | 1.25% | 1.56% | -0.35% | 0.87% | Retention_time [6]: 6.8 min; inhibition at 3.7 µg/mL (A-375 [20]): 16.3%; inhibition at 0.01 µg/mL [21]: -0.68% |
| COc1ccc2nc(C(=O)Nc3c(F)cc(-c4cccc(F)c4)cc3F)c(C)c(C(=O)O)c2c1 | > 100 µM | 14.3 µM | 0.02% | 7.24% | 0.13% | 28.3% | -0.57% | 3.87% | 2.34% | 35.2% | 0.68% | -0.66% | 1.62% | 58.7% | 44.5% | 10.2% | 1.05% | 2.06% | 0.05% | 1.05% | Retention_time [6]: 6.9 min; inhibition at 3.7 µg/mL (A-375 [20]): 24.6%; inhibition at 0.01 µg/mL [21]: -0.68% |
| Cc1c(-c2ccc(-c3ccccc3F)cc2)nc2ccc(F)cc2c1C(=O)O [BREQUINAR SODIUM] | 8.1 µM | 10.2 µM | 4.52% | 52.3% | 1.02% | 68.3% | 0.65% | 18.4% | 46% | 46.6% | 15.3% | 2.05% | 34.2% | 74.6% | 59.7% | 26.3% | 21.4% | 3.48% | 0.18% | 2.65% | inhibition at 3.7 µg/mL (A-375 [20]): 33.2%; inhibition at 0.01 µg/mL [21]: 0.23% |

Further lines, with some results ahead:

| IC50 (HEP-3B (human hepatoma)) | IC50 (A-375 (human melanoma)) | SMILES | inhibition at 0.14 µg/mL [1] | inhibition at 33.33 µg/mL [2] | inhibition at 0.02 µg/mL (A-375 [3]) | inhibition at 100 µg/mL [4] | inhibition at 0.02 µg/mL [5] | inhibition at 0.41 µg/mL (A-375 [7]) | inhibition at 11.11 µg/mL [8] | inhibition at 11.11 µg/mL (A-375 [9]) | inhibition at 0.41 µg/mL [10] | inhibition at 0.05 µg/mL [11] | inhibition at 3.7 µg/mL [12] | inhibition at 100 µg/mL (A-375 [13]) | inhibition at 33.33 µg/mL (A-375 [14]) | inhibition at 1.23 µg/mL (A-375 [15]) | inhibition at 1.23 µg/mL [16] | inhibition at 0.14 µg/mL (A-375 [17]) | inhibition at 0.01 µg/mL (A-375 [18]) | inhibition at 0.05 µg/mL (A-375 [19]) | other results |
| --- | --- | --- | --- | --- | --- | --- | --- | --- | --- | --- | --- | --- | --- | --- | --- | --- | --- | --- | --- | --- | --- |
| 75.5 µM | 37.2 µM | Cc1c(C(=O)Nc2ccc(-c3ccccc3)cc2)nc2ccccc2c1O | 3.02% | 46.2% | 0.06% | 84.2% | 1.05% | 2.65% | 38.3% | 26.5% | 9.34% | 1.68% | 21.5% | 52.3% | 34.3% | 4.56% | 14.2% | 1.98% | -0.11% | 1.05% | Retention_time [6]: 6.9 min; inhibition at 3.7 µg/mL (A-375 [20]): 17.2%; inhibition at 0.01 µg/mL [21]: 0.23% |
| 65.2 µM | > 100 µM | Cc1c(C(=O)Nc2c(F)cc(-c3cccc(F)c3)cc2F)nc2ccc(F)cc2c1O | 2.65% | 41.2% | -0.13% | 75.2% | 0.35% | 0.86% | 31.3% | 16.2% | 4.85% | 1.25% | 22.3% | 51.3% | 28.8% | 2.34% | 15.3% | 0% | -0.35% | 0.05% | Retention_time [6]: 6.9 min; inhibition at 3.7 µg/mL (A-375 [20]): 7.85%; inhibition at 0.01 µg/mL [21]: -0.12% |
